This is a sample that favours compounds with a hit; in the whole collection about 2.4% have one here.
mABHD4 FP: inhibits mouse alpha/beta hydrolase domain 4; inhibition, % at 8.92 µM; purified mABHD4, FP-Rh probe fluorescence polarization; Q8VD66; AID 720543; 370,000 tested, 0.54% active;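 active = inhibition exceeding the mean over every tested compound plus 3 SD, cut at about 30% in these data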
Target sequence (Q8VD66 whole entry, looked up, the tested form may be a part): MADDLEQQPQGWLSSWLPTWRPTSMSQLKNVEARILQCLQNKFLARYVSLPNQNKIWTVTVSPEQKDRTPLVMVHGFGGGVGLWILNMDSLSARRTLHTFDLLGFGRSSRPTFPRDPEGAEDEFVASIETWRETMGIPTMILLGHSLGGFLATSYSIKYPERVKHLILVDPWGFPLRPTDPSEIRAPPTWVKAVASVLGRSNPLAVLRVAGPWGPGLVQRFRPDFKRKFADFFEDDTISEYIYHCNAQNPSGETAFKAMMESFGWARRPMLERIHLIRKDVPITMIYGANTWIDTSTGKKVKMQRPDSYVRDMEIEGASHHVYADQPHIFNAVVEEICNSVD
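system = mouse ABHD4 enzyme, wild type | medium = HEPES pH 7.0, NaCl, Pluronic buffer | also added = FP-Rh probe | incubation = Enzyme–compound pre-incubation 45 min, then probe 60 min, both 25 °C | technique = fluorescence polarization, excitation 525 nm, emission 598 nm, BODIPY TMR filters | controls = S159A mutant high control, sample median low control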
PRMT1 FP inh: PRMT1 (human) inhibition, primary screen; inhibition, % at 2.79 µM; 370,000 tested, 1.3% active; recombinant PRMT1, activity-based probe fluorescence polarization;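 active = inhibition above about 21% made by adding two undisclosed values, limit read from the data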
GASC-1 inh: blocks human GASC-1 demethylase activity | Q9H3R0 | GST-JMJD2C(1-420) H3K9me3 demethylation, DELFIA europium | inhibition, % at 2.35 µM | 330,000 tested, 0.069% active;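 active = more than half of a compound's replicate wells show inhibition beyond 50%, single wells judged on their own value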;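 also: signal counts dimethyl H3K9 product captured on neutravidin plate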
SIAE inh: human SIAE inhibition, primary screen. Q9HAT2. SIAE FP-Rh probe binding, fluorescence polarization. inhibition, % at 9.66 µM. 370,000 tested, 0.69% active. AID 1053197;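 active = inhibition above a cutoff: mean of compounds within the control limits plus 3 SD of those, cut at about 17% in these data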
HTRA1 inh: blocks human HTRA1 serine peptidase; Q92743; recombinant HTRA1, FP-rhodamine activity-based probe, fluorescence polarization; inhibition, % at 5.96 µM; 340,000 tested, 0.5% active; in the data active = inhibition above about 36%
PRMT1 confirm: PRMT1 (human) inhibition, FP confirmation; shares compounds with PRMT1 FP inh; recombinant His-PRMT1, activity-based probe fluorescence polarization; inhibition, % at 2.79 µM; 3,300 tested, 42% active;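 active = mean inhibition across replicates above the hit cutoff derived for the earlier primary screen, cut at about 22% in these data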
Each line names hits and unclear results; the compound was inactive in the other large screens (follow-up assays come after a bar, where shown).

S=C(NCc1ccco1)Nc1cc(-c2ccccc2)[nH]n1	PRMT1 FP inh 32 | PRMT1 confirm 29
Cc1cc(C)c(NC(=S)N(CCN(C)C)Cc2cccs2)c(C)c1	none
CC(C)N(Cc1cn(Cc2ccccc2)nn1)S(=O)(=O)c1ccc(F)cc1Br	none (no result: GASC-1 inh, HTRA1 inh)
CCOc1ccc(N2C(=O)CC(NCCNc3ccc([N+](=O)[O-])cn3)C2=O)cc1 (stereo not drawn)	PRMT1 FP inh 49 | PRMT1 confirm inactive
CN(C)c1ccc(C(=O)NC2CCCCN(Cc3ccc(Cl)cc3)C2=O)cc1 (stereo not drawn)	none (no result: GASC-1 inh, HTRA1 inh)
CC(C)n1c(CNC(=O)c2ccccc2F)nnc1SCC(=O)NC1CCCCC1	PRMT1 FP inh 33 (no result: GASC-1 inh) | PRMT1 confirm inactive
COc1ccccc1NC(=O)CCCC(=O)OCC(=O)c1ccc(F)cc1	none
CC(=O)N(c1cccc(C)c1)C1SC(=O)N(c2ccccc2)C1=O (stereo not drawn)	PRMT1 FP inh 32 | PRMT1 confirm 23
CCN(CC)CCN(C(=O)c1ccc(C(=O)c2ccccc2)cc1)c1nc2cc3c(cc2s1)OCO3	none
O=[N+]([O-])c1cccc(SSc2cccc([N+](=O)[O-])c2)c1	PRMT1 FP inh 83 (no result: GASC-1 inh) | PRMT1 confirm 95
c1coc(-c2cc3nc(NC4CCCCC4)ccn3n2)c1	PRMT1 FP inh 29 (no result: GASC-1 inh, HTRA1 inh) | PRMT1 confirm inactive
Cc1cc(Br)cn2c(Cc3ccccc3)c(-c3ccco3)nc12	PRMT1 FP inh 35 (no result: GASC-1 inh, HTRA1 inh) | PRMT1 confirm inactive
CN1C(=O)c2cccc3c(S(N)(=O)=O)ccc1c23	none
S=c1[nH]nc(-c2cc(-c3ccccc3)n[nH]2)n1/N=C/c1ccc(Br)s1	PRMT1 FP inh 28 | PRMT1 confirm inactive
COC(=O)C1Sc2[nH]c(=O)sc2C(c2ccc(Cl)cc2)C1C(=O)OC (stereo not drawn)	none
O=[N+]([O-])c1ccc(S(=O)(=O)N2CCSC2c2ccco2)cc1 (stereo not drawn)	PRMT1 FP inh 46 | PRMT1 confirm 33
Nc1ccccc1SCc1ccccc1Cl	none (no result: HTRA1 inh)
COc1ccc(-n2c(SCC(=O)NNC(=S)Nc3ccccc3)nc3ccccc3c2=O)cc1	none (no result: GASC-1 inh, HTRA1 inh)
CCOC(=O)CC[C@H]1CC[C@]2(CCCN(C3CCCCC3)C2)O1	none (no result: GASC-1 inh, HTRA1 inh)
O=C(Cn1c(=O)c2cccn2c2cccnc21)NCCCN1CCN(c2ccc(Cl)cc2)CC1	none (no result: GASC-1 inh, HTRA1 inh)
Cc1ccc(NC(=O)C2C3C=CC(O3)C2C(=O)O)c(C)c1 (stereo not drawn)	PRMT1 FP inh 37 | PRMT1 confirm inactive
Fc1ccccc1/C=C1\CCCC2=C1NC(=S)NC2c1ccccc1F (stereo not drawn)	PRMT1 FP inh 38 | PRMT1 confirm inactive
COc1ccccc1NC(=O)C1C2C=CC(O2)C1C(=O)O (stereo not drawn)	none (no result: mABHD4 FP, PRMT1 FP inh, SIAE inh, HTRA1 inh)
O=S(=O)(c1cccc(-c2n[nH]c(=S)n2-c2ccc(OC(F)(F)F)cc2)c1)N1CCOCC1	PRMT1 FP inh 27 | PRMT1 confirm inactive
CN(C)CCCN1C(=O)c2cccc3c(Br)ccc(c23)C1=O	PRMT1 FP inh 38 | PRMT1 confirm inactive
Cc1cccc(-c2cccc3c4c([nH]c23)[C@@H]2C[C@H](N(C)C(=O)Nc3ccccc3C)[C@H]([C@H](C)O)C(=O)N2CC4)c1	none (no result: GASC-1 inh, HTRA1 inh)
COCCNc1nc(NCc2cccc(OC)c2)c2sccc2n1	none (no result: GASC-1 inh, HTRA1 inh)
Fc1cccc(/C=C2\CCCC3=C2NC(=S)NC3c2cccc(F)c2)c1 (stereo not drawn)	PRMT1 FP inh 64 | PRMT1 confirm inactive
O=Cc1ccc(O)cc1O	none
C[C@H]1COc2cc(N3CCSCC3)ccc2S(=O)(=O)N1C	none (no result: GASC-1 inh, HTRA1 inh)
CCc1ccccc1N(CC(=O)N1CCCCC1)S(=O)(=O)c1ccccc1	none
COC(=O)c1cc(-c2cccc(C#N)c2)c(=O)n2c1CCC2	none (no result: GASC-1 inh, HTRA1 inh)
OCCn1c(CSc2nnc(-c3ccco3)n2-c2ccccc2)nc2ccc(Cl)cc21	PRMT1 FP inh 39 | PRMT1 confirm 34
N=c1c(C(=O)NC2CCCCC2)cc2c(=O)n3ccccc3nc2n1Cc1ccccc1	none
O=C(CSc1nnc(-c2ccco2)n1-c1ccc(Cl)cc1)Nc1ccc(S(=O)(=O)Nc2nccs2)cc1	none (no result: GASC-1 inh, HTRA1 inh)
COc1cc(NC(=O)c2ccc(F)cc2)c(OC)cc1NC(=O)CN1CCOCC1	none
C#CCN(C[C@H]1[C@H](OC(=O)NCC2CCCCC2)[C@H](OC(=O)NCC2CCCCC2)C[C@@H](C(=O)OC)[C@H]1C(=O)OC)S(=O)(=O)c1ccc(C)cc1	none (no result: GASC-1 inh)
